Reference: ChEMBL document CHEMBL1142504, “Influence of 6- or 8-substitution on the antiviral activity of 3-arylalkylthiomethylimidazo[1,2-a]pyridine against human cytomegalovirus (CMV) and varicella-zoster virus (VZV): part II” (Bioorg Med Chem, 2008)
Converted amounts (≈) assume the structure as drawn.

How the values were obtained:
Human alphaherpesvirus 3 [1] = assay: Antiviral activity against thymidine kinase expressing Varicella-Zoster virus Oka in HEL cells assessed as inhibition of viral cytopathicity; format: functional, organism-based; conditions: Human alphaherpesvirus 3, Oka
How it was run: (§1)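 VZV input was 20 PFU per HEL cell culture. Cultures were incubated with test compound for 5 days at 37 °C under 5% CO2, then fixed and stained. Viral plaque formation was counted against the untreated control to give the EC50.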

[2] = Cytotoxicity against HEL cells assessed as reduction of growth after 3 days; format: cell-based; conditions: human
How it was run: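 HEL cell suspensions were added to wells holding varying concentrations of test compound. Plates were incubated 3 days at 37 °C in a humidified CO2 incubator, and viable cells were counted with a Coulter Counter. CC50 is the concentration that reduced viable cell number by 50%.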

Human alphaherpesvirus 3 [3] = assay: Antiviral activity against thymidine kinase deficient Varicella-Zoster virus 07/1 in HEL cells assessed as inhibition of viral cytopathicity; format: functional, organism-based; conditions: Human alphaherpesvirus 3, HEL; how it was run: as §1
Human betaherpesvirus 5 [4] = assay: Antiviral activity against human cytomegalovirus AD169 in HEL cells assessed as inhibition of viral cytopathicity; format: functional, organism-based; conditions: Human betaherpesvirus 5, AD169, HEL
How it was run: (§2)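 Confluent HEL cell cultures were inoculated with 100 PFU of HCMV. After 2 h adsorption, residual virus was removed and cells were incubated with varying concentrations of test compound. Viral cytopathicity was scored when it reached completion in the untreated virus-infected controls, and the EC50 was taken from this read-out.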

[5] = Cytotoxicity against HEL cells assessed as morphological alteration after 3 days; format: cell-based; conditions: human
How it was run: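 HEL cell cultures were examined by microscope. Cytotoxicity was recorded as the minimum cytotoxic concentration (MCC), meaning the lowest compound concentration that caused a detectable alteration of cell morphology.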

Human betaherpesvirus 5 [6] = assay: Antiviral activity against human cytomegalovirus Davis in HEL cells assessed as inhibition of viral cytopathicity; format: functional, organism-based; conditions: Human betaherpesvirus 5, Davis; how it was run: as §2

| Compound | EC50 (Human alphaherpesvirus 3 [1]) | CC50 at 72 h [2] | EC50 (Human alphaherpesvirus 3 [3]) | EC50 (Human betaherpesvirus 5 [4]) | MCC at 72 h [5] | EC50 (Human betaherpesvirus 5 [6]) |
| --- | --- | --- | --- | --- | --- | --- |
| Cc1cc(-c2ccco2)c2ncc(CSCCc3ccccc3)n2c1 | 6.6 µg/mL (≈ 18.9 µM) | 41 µg/mL (≈ 118 µM) | 7.9 µg/mL (≈ 22.7 µM) | 2.5 µg/mL (≈ 7.17 µM) | 100 µg/mL | 2.7 µg/mL (≈ 7.75 µM) |
| Cc1cc(N2CCOCC2)cn2c(CSCCc3ccccc3)cnc12 | > 20 µg/mL | 45 µg/mL (≈ 122 µM) | > 20 µg/mL | > 20 µg/mL | 100 µg/mL | > 20 µg/mL |
| Cc1cc(N2CCOCC2)c2ncc(CSCCc3ccccc3)n2c1 | 53.6 µg/mL (≈ 146 µM) | 49 µg/mL (≈ 133 µM) | 36.6 µg/mL (≈ 99.6 µM) | > 4 µg/mL | > 100 µg/mL | 8.2 µg/mL (≈ 22.3 µM) |
| Cc1cc(-n2ccnc2)cn2c(CSCCc3ccccc3)cnc12 | 10.7 µg/mL (≈ 30.7 µM) | 23 µg/mL (≈ 66 µM) | 11.4 µg/mL (≈ 32.7 µM) | 8.9 µg/mL (≈ 25.5 µM) | 100 µg/mL | 6.8 µg/mL (≈ 19.5 µM) |
| Cc1cc(-c2ccoc2)c2ncc(CSCCc3ccccc3)n2c1 | 20 µg/mL (≈ 57.4 µM) | 64 µg/mL (≈ 184 µM) | > 20 µg/mL | 1.8 µg/mL (≈ 5.17 µM) | 100 µg/mL | 1.3 µg/mL (≈ 3.73 µM) |
| Cc1cc(-n2ccc3cccnc32)cn2c(CSCCc3ccccc3)cnc12 | > 4 µg/mL | 16 µg/mL (≈ 40.1 µM) | > 4 µg/mL | 2 µg/mL (≈ 5.02 µM) | 20 µg/mL | 1.4 µg/mL (≈ 3.51 µM) |
| Cc1cc(C#N)cn2c(CSCCc3ccccc3)cnc12 | > 4 µg/mL | 14 µg/mL (≈ 45.5 µM) | > 4 µg/mL | 8.9 µg/mL (≈ 29 µM) | 20 µg/mL | 8.9 µg/mL (≈ 29 µM) |
| Cc1cc(Sc2ccc(N)cc2)cn2c(CSCCc3ccccc3)cnc12 | > 4 µg/mL | 23 µg/mL (≈ 56.7 µM) | 2.2 µg/mL (≈ 5.42 µM) | 1.8 µg/mL (≈ 4.44 µM) | 20 µg/mL | 1.8 µg/mL (≈ 4.44 µM) |
| Cc1cc(-c2ccsc2)c2ncc(CSCc3ccccc3)n2c1 | 7.3 µg/mL (≈ 20.8 µM) | 100 µg/mL (≈ 285 µM) | 6.5 µg/mL (≈ 18.5 µM) | 4 µg/mL (≈ 11.4 µM) | 100 µg/mL | 2.1 µg/mL (≈ 5.99 µM) |
| Cc1cc(-c2ccc3[nH]ccc3c2)cn2c(CSCCc3ccccc3)cnc12 | – | 26 µg/mL (≈ 65.4 µM) | – | > 20 µg/mL | ≥ 20 µg/mL | > 4 µg/mL |
| C=Cc1ccc(-c2cc(C)c3ncc(CSCCc4ccccc4)n3c2)cc1 | – | 14 µg/mL (≈ 36.4 µM) | – | > 4 µg/mL | 20 µg/mL | 2.9 µg/mL (≈ 7.54 µM) |
| Cc1cc(-c2ccsc2)cn2c(CSCc3ccccc3)cnc12 | > 0.8 µg/mL | 9.4 µg/mL (≈ 26.8 µM) | > 0.8 µg/mL | > 0.8 µg/mL | 4 µg/mL | 0.8 µg/mL (≈ 2.28 µM) |
| C=Cc1ccc(-c2cc(C)c3ncc(CSCc4ccccc4)n3c2)cc1 | – | 59 µg/mL (≈ 159 µM) | – | > 100 µg/mL | ≥ 100 µg/mL | 30 µg/mL (≈ 81 µM) |
| Cc1cc(-c2ccoc2)cn2c(CSCCc3ccccc3)cnc12 | 2.4 µg/mL (≈ 6.89 µM) | 12 µg/mL (≈ 34.4 µM) | > 0.8 µg/mL | > 0.8 µg/mL | > 4 µg/mL | 0.27 µg/mL (≈ 0.775 µM) |
| Cc1cc(N2CCN(C)CC2)cn2c(CSCCc3ccccc3)cnc12 | > 4 µg/mL | 32 µg/mL (≈ 84.1 µM) | > 4 µg/mL | > 20 µg/mL | 20 µg/mL | > 4 µg/mL |
| Cc1cc(-n2cccc2)cn2c(CSCCc3ccccc3)cnc12 | > 4 µg/mL | 11 µg/mL (≈ 31.7 µM) | > 0.8 µg/mL | > 0.8 µg/mL | ≥ 4 µg/mL | 1.3 µg/mL (≈ 3.74 µM) |
| Cc1cc(-n2cccc2)cn2c(CSCc3ccccc3)cnc12 | > 4 µg/mL | 17 µg/mL (≈ 51 µM) | 2.1 µg/mL (≈ 6.3 µM) | 1.6 µg/mL (≈ 4.8 µM) | 20 µg/mL | 1.3 µg/mL (≈ 3.9 µM) |
| Cc1cc(Sc2ccc(Cl)cc2)cn2c(CSCCc3ccccc3)cnc12 | > 4 µg/mL | 14 µg/mL (≈ 32.9 µM) | > 4 µg/mL | > 4 µg/mL | 20 µg/mL | > 4 µg/mL |
| Cc1cc(-n2ccc3ccccc32)cn2c(CSCCc3ccccc3)cnc12 | > 20 µg/mL | 18 µg/mL (≈ 45.3 µM) | > 4 µg/mL | > 4 µg/mL | > 20 µg/mL | 1.8 µg/mL (≈ 4.53 µM) |
| Cc1cc(Sc2ccc(O)cc2)cn2c(CSCCc3ccccc3)cnc12 | > 0.8 µg/mL | 100 µg/mL (≈ 246 µM) | > 0.8 µg/mL | > 0.8 µg/mL | 4 µg/mL | 0.8 µg/mL (≈ 1.97 µM) |
| Cc1cc(N2CCCC2)cn2c(CSCCc3ccccc3)cnc12 | > 4 µg/mL | 12 µg/mL (≈ 34.1 µM) | > 4 µg/mL | 4 µg/mL (≈ 11.4 µM) | 20 µg/mL | 2 µg/mL (≈ 5.69 µM) |
| Cc1cc(N2CCCC2=O)cn2c(CSCCc3ccccc3)cnc12 | > 100 µg/mL | 89 µg/mL (≈ 244 µM) | > 20 µg/mL | > 20 µg/mL | > 100 µg/mL | > 20 µg/mL |
| Cc1cc(-c2ccco2)cn2c(CSCCc3ccccc3)cnc12 | > 4 µg/mL | 40 µg/mL (≈ 115 µM) | > 0.8 µg/mL | > 0.8 µg/mL | > 4 µg/mL | > 0.8 µg/mL |
| Cc1cc(-c2ccc(C=O)cc2)cn2c(CSCCc3ccccc3)cnc12 | – | 9.4 µg/mL (≈ 24.3 µM) | – | 12.6 µg/mL (≈ 32.6 µM) | 100 µg/mL | 6 µg/mL (≈ 15.5 µM) |
| Nc1nc2c(ncn2COCCO)c(=O)[nH]1 [ACYCLOVIR] | 0.24 µg/mL (≈ 1.07 µM) | 137 µg/mL (≈ 608 µM) | 13 µg/mL (≈ 57.7 µM) | – | > 400 µg/mL | – |
| O=c1[nH]c(=O)n([C@H]2C[C@H](O)[C@@H](CO)O2)cc1/C=C/Br [BRIVUDINE] | 0.0037 µg/mL (≈ 0.0111 µM) | 122 µg/mL (≈ 366 µM) | > 50 µg/mL | – | 400 µg/mL | – |
| Nc1ccn(C[C@@H](CO)OCP(=O)(O)O)c(=O)n1 [CIDOFOVIR] | – | – | – | – | ≥ 100 µg/mL | – |
